Here are results for twelve compounds from ChEMBL document CHEMBL4837217, “Design, synthesis, in vitro and in vivo biological evaluation of pyranone-piperazine analogs as potent antileishmanial agents” (Eur J Med Chem, 2021).

Active and inactive are the calls of the source. The calls are words filed in the database; no cut-off is given here.

The subject of the first data set is Leishmania donovani. Nature of the data set: Antileishmanial activity against Leishmania donovani MHOM/IN/80/Dd8 infected in BALB/c mouse assessed as reduction in intracellular amastigote burden in spleen at 50 mg/kg, ip for 5 days and measured at 1 week post-treatment by Giemsa staining based assay relative to control. Conditions: time 12.0 day. It counts as functional. The procedure, abridged: (§1)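 Female BALB/c mice (20–25 g), 5/group, infected iv with 2 × 10^7 stationary-phase L. donovani promastigotes. Infection confirmed at 2 wk, then 50 mg/kg ip daily for 5 consecutive days. Vehicle was 5% DMSO. Sacrificed day 7 post-treatment. Giemsa-stained liver/spleen impression smears counted as amastigotes/1000 nucleated cells, expressed as LDU (amastigotes per nucleated cell × organ weight in mg), compared with untreated infected controls.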
Consider `N#Cc1c(N2CCN(c3ccccc3O)CC2)cc(-c2cccs2)oc1=O`, for which the result was Active.

The test system of the next data set is Leishmania donovani. The data set is described as follows: Antileishmanial activity against amastigote stage of Leishmania donovani MHOM/IN/80/Dd8 harboring luciferase gene infected in mouse J774 cells assessed as parasite killing incubated for 72 hrs by Steady-Glo reagent based luciferase assay. It counts as functional, organism-based. To be noted: dose 3.12-50 µM. Summed up: (§2)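 J774 murine macrophages, 4 × 10⁴ cells/well in RPMI with 10% FBS for 24 h, are infected for 24 h at 37 °C, 5% CO₂ with stationary-phase luciferase-transfected L. donovani Dd8 promastigotes at a 1:8 macrophage:parasite ratio. Compounds are dissolved in DMSO. Luminescence is read after Steady-Glo is added in PBS. IC₅₀ is taken from a four-parameter Hill nonlinear regression. Miltefosine is the reference.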
Consider `N#Cc1c(N2CCN(c3ccccc3O)CC2)cc(-c2cccs2)oc1=O`, for which the Activity result was “Dose-Dependent Effect”.

In the next data set the test system is Leishmania donovani. Nature of the data set: Induction of mitochondrial membrane potential dysfunction in Leishmania donovani MHOM/IN/80/Dd8 promastigotes assessed as cells with mitochondrial depolarization at 50 uM incubated for 72 hrs by JC1 staining based flow cytometry (reference value: 3.63%). It counts as functional.
Details: not given
`N#CC(C#N)=NNc1cccc(Cl)c1` [CARBONYL CYANIDE M-CHLOROPHENYLHYDRAZONE]: the Activity was 95.6%.

In the next data set the test system is Leishmania donovani. Nature of the data set: Antileishmanial activity against amastigote stage of Leishmania donovani MHOM/IN/80/Dd8 harboring luciferase gene infected in mouse J774 cells assessed as parasite growth inhibition at 50 uM incubated for 72 hrs by Steady-Glo reagent based luciferase assay. It counts as functional.
Details: not given
The procedure, abridged: as §2
Broadly, the inhibition is the share of the control response that was lost under treatment. Take `N#Cc1c(N2CCN(c3ccccc3O)CC2)cc(-c2ccc(Cl)cc2)oc1=O`: the inhibition entry was “inactive”.

Turning to `N#Cc1c(N2CCN(c3ccccc3O)CC2)cc(-c2ccccc2)c2c1CSC2`, the inhibition result was “inactive”.

Still in this data set, the particulars now being: MHOM/IN/80/Dd8, J774.
For `COc1ccccc1N1CCN(c2cc(-c3cccs3)oc(=O)c2C#N)CC1`, the inhibition at 50 µM worked out at 71.2%.

As to `N#Cc1c(N2CCN(c3ccccc3O)CC2)c2c(oc1=O)-c1ccccc1CC2`, the inhibition at 50 µM stood at 64.8%.

Take `COc1ccc(-c2cc(N3CCN(c4ccccc4Cl)CC3)c(C#N)c(=O)o2)cc1`: the inhibition at 50 µM stood at 62.5%.

Turning to `N#Cc1c2c(c3c(c1N1CCN(c4ccccc4O)CC1)Cc1ccccc1-3)CSC2`, the inhibition at 50 µM was 57.3%.

`Cc1ccc(-c2cc(N3CCN(c4ccccc4O)CC3)c(C#N)c(=O)o2)cc1`: the inhibition at 50 µM stood at 83.2%.

As to `N#Cc1c(N2CCN(c3ccccc3O)CC2)cc(-c2cccc3ccccc23)oc1=O`, the inhibition at 50 µM is 80.8%.

Consider `N#Cc1c(N2CCN(c3ccccc3O)CC2)cc(-c2ccc(Br)s2)oc1=O`, for which the inhibition at 50 µM was 85.1%.

Take `N#Cc1c(N2CCN(c3ccccc3O)CC2)cc(-c2ccc(Br)cc2)oc1=O`: the inhibition at 50 µM came out at 35.1%.

As for `N#Cc1c(N2CCN(c3ccccc3O)CC2)cc(-c2cccs2)oc1=O`, the inhibition at 50 µM was determined as 89.3%.

The subject of another data set is Leishmania donovani. The data set is described as follows: Antileishmanial activity against amastigote stage of Leishmania donovani MHOM/IN/80/Dd8 harboring luciferase gene infected in mouse J774 cells assessed as parasite growth inhibition incubated for 72 hrs by Steady-Glo reagent based luciferase assay. It counts as functional, organism-based. Conditions: MHOM/IN/80/Dd8, J774, 72 h. Summed up:
as §2
Broadly, the IC50 is the point on the concentration scale where inhibition reaches its midpoint. `Cc1ccc(-c2cc(N3CCN(c4ccccc4O)CC3)c(C#N)c(=O)o2)cc1`: the IC50 was found to be 13 µM.

As for `N#Cc1c(N2CCN(c3ccccc3O)CC2)cc(-c2cccc3ccccc23)oc1=O`, the IC50 amounted to 13 µM.

For the compound `N#Cc1c(N2CCN(c3ccccc3O)CC2)cc(-c2ccc(Br)s2)oc1=O`, the half-maximal inhibitory concentration (IC50) was found to be 13 µM.

Take `N#Cc1c(N2CCN(c3ccccc3O)CC2)cc(-c2cccs2)oc1=O`: the IC50 is 15.3 µM.

In the next data set the test system is Leishmania donovani. Nature of the data set: Antileishmanial activity against log phase of Leishmania donovani MHOM/IN/80/Dd8 promastigotes assessed as reduction in cell viability at 25 uM incubated for 72 hrs by MTT assay. It counts as functional.
Details: not given
Summed up:
(§3)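 Log-phase luciferase-transfected L. donovani Dd8 promastigotes (M199 + 10% FBS, 24 °C) treated with compounds at 25 and 50 µM in DMSO, with 0.1% DMSO vehicle control. After 72 h, MTT added 4 h. Formazan dissolved in DMSO, read at 570 nm. Percent inhibition reported as mean ± SD of at least three independent experiments in replicate.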
Background: Formazan colour is commonly taken as a measure of viable cells.
Regarding `COc1ccccc1N1CCN(c2cc(-c3cccs3)oc(=O)c2C#N)CC1`, the inhibition at 25 µM stood at 48.1%.

Consider `N#Cc1c(N2CCN(c3ccccc3O)CC2)c2c(oc1=O)-c1ccccc1CC2`, for which the inhibition at 25 µM stood at 35.9%.

Consider `COc1ccc(-c2cc(N3CCN(c4ccccc4Cl)CC3)c(C#N)c(=O)o2)cc1`, for which the inhibition at 25 µM amounted to 60.3%.

Turning to `N#Cc1c2c(c3c(c1N1CCN(c4ccccc4O)CC1)Cc1ccccc1-3)CSC2`, the inhibition result is “inactive”.

Regarding `Cc1ccc(-c2cc(N3CCN(c4ccccc4O)CC3)c(C#N)c(=O)o2)cc1`, the inhibition at 25 µM is 54.7%.

For the compound `N#Cc1c(N2CCN(c3ccccc3O)CC2)cc(-c2cccc3ccccc23)oc1=O`, the inhibition at 25 µM turned out to be 77.3%.

Turning to `N#Cc1c(N2CCN(c3ccccc3O)CC2)cc(-c2ccc(Br)s2)oc1=O`, the inhibition at 25 µM is 52.1%.

As for `N#Cc1c(N2CCN(c3ccccc3O)CC2)cc(-c2ccc(Cl)cc2)oc1=O`, the inhibition entry was “inactive”.

For the compound `N#Cc1c(N2CCN(c3ccccc3O)CC2)cc(-c2ccc(Br)cc2)oc1=O`, the inhibition result was “inactive”.

As to `N#Cc1c(N2CCN(c3ccccc3O)CC2)cc(-c2ccccc2)c2c1CSC2`, the inhibition at 25 µM was 82.1%.

Take `N#Cc1c(N2CCN(c3ccccc3O)CC2)cc(-c2cccs2)oc1=O`: the inhibition at 25 µM was 81.3%.

Another data set deals with Leishmania donovani. The data set is described as follows: Antileishmanial activity against log phase of Leishmania donovani MHOM/IN/80/Dd8 promastigotes assessed as reduction in cell viability at 50 uM incubated for 72 hrs by MTT assay. It counts as functional.
Details: not given
The procedure, abridged: as §3
Consider `COc1ccccc1N1CCN(c2cc(-c3cccs3)oc(=O)c2C#N)CC1`, for which the inhibition at 50 µM came to 62.2%.

In the case of `N#Cc1c(N2CCN(c3ccccc3O)CC2)c2c(oc1=O)-c1ccccc1CC2`, the inhibition at 50 µM amounted to 81.3%.

Turning to `COc1ccc(-c2cc(N3CCN(c4ccccc4Cl)CC3)c(C#N)c(=O)o2)cc1`, the inhibition at 50 µM was 69.2%.

Turning to `N#Cc1c2c(c3c(c1N1CCN(c4ccccc4O)CC1)Cc1ccccc1-3)CSC2`, the inhibition result was “inactive”.

In the case of `Cc1ccc(-c2cc(N3CCN(c4ccccc4O)CC3)c(C#N)c(=O)o2)cc1`, the inhibition at 50 µM was found to be 72.8%.

With `N#Cc1c(N2CCN(c3ccccc3O)CC2)cc(-c2cccc3ccccc23)oc1=O`, the inhibition at 50 µM came to 78.6%.

For the compound `N#Cc1c(N2CCN(c3ccccc3O)CC2)cc(-c2ccc(Br)s2)oc1=O`, the inhibition at 50 µM was 88.1%.

`N#Cc1c(N2CCN(c3ccccc3O)CC2)cc(-c2ccc(Cl)cc2)oc1=O`: the inhibition at 50 µM came to 25%.

As to `N#Cc1c(N2CCN(c3ccccc3O)CC2)cc(-c2ccc(Br)cc2)oc1=O`, the inhibition result was “inactive”.

In the case of `N#Cc1c(N2CCN(c3ccccc3O)CC2)cc(-c2ccccc2)c2c1CSC2`, the inhibition at 50 µM came out at 87.8%.

For `N#Cc1c(N2CCN(c3ccccc3O)CC2)cc(-c2cccs2)oc1=O`, the inhibition at 50 µM was found to be 90.2%.

System in another data set: not listed separately
The data set is described as follows: Cytotoxicity against mouse J774 cells assessed as reduction in cell viability incubated for 72 hrs by MTT assay. Type of data set: cell-based.
Details: not given
Summed up:
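J774 macrophages seeded at 1 × 10^5 cells/well overnight, then exposed to graded concentrations (7.81–500 µM) for 72 h at 37 °C, 5% CO2. MTT (5 mg/mL) added for 2 h, formazan solubilized in DMSO and read at 570 nm. CC50 taken as 50% viability loss relative to untreated cells.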
The CC50 is the concentration at which the toxic effect on the cells reaches its halfway point. As for `N#Cc1c(N2CCN(c3ccccc3O)CC2)cc(-c2cccs2)oc1=O`, the CC50 at 72 h was 311 µM.

The next data set deals with Leishmania donovani. Nature of the data set: Antileishmanial activity against amastigote stage of Leishmania donovani MHOM/IN/80/Dd8 harboring luciferase gene infected in mouse J774 cells assessed as parasite growth inhibition by Giemsa staining based analysis. To be noted: time 12-72 hrs, TDE = time-dependent effect. Type of data set: functional, organism-based. The procedure, abridged: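 J774 macrophages are infected for 24 h with stationary-phase luciferase-transfected Dd8 promastigotes at a 1:8 ratio in chamber slides. After compound treatment, cells are fixed and Giemsa-stained, and intracellular amastigotes are counted by microscopy.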
For the compound `N#Cc1c(N2CCN(c3ccccc3O)CC2)cc(-c2cccs2)oc1=O`, the Activity result is “Tde”.

In a further data set the test system is Leishmania donovani. The data set is described as follows: Antileishmanial activity against amastigote stage of Leishmania donovani MHOM/IN/80/Dd8 harboring luciferase gene infected in mouse J774 cells assessed as parasite growth inhibition at 25 uM incubated for 72 hrs by Steady-Glo reagent based luciferase assay. Type of data set: functional.
Details: not given
The procedure, abridged:
as §2
Consider `N#Cc1c(N2CCN(c3ccccc3O)CC2)cc(-c2ccc(Cl)cc2)oc1=O`, for which the inhibition result was “inactive”.

Consider `N#Cc1c(N2CCN(c3ccccc3O)CC2)cc(-c2ccccc2)c2c1CSC2`, for which the inhibition entry is “inactive”.

Staying with this data set, now noted: MHOM/IN/80/Dd8, J774.
Regarding `COc1ccccc1N1CCN(c2cc(-c3cccs3)oc(=O)c2C#N)CC1`, the inhibition at 25 µM came to 52.2%.

Take `N#Cc1c(N2CCN(c3ccccc3O)CC2)c2c(oc1=O)-c1ccccc1CC2`: the inhibition at 25 µM was found to be 37.8%.

As for `COc1ccc(-c2cc(N3CCN(c4ccccc4Cl)CC3)c(C#N)c(=O)o2)cc1`, the inhibition at 25 µM was found to be 51%.

On to `N#Cc1c2c(c3c(c1N1CCN(c4ccccc4O)CC1)Cc1ccccc1-3)CSC2`, for which the inhibition at 25 µM came out at 45.5%.

Regarding `Cc1ccc(-c2cc(N3CCN(c4ccccc4O)CC3)c(C#N)c(=O)o2)cc1`, the inhibition at 25 µM amounted to 77.3%.

For the compound `N#Cc1c(N2CCN(c3ccccc3O)CC2)cc(-c2cccc3ccccc23)oc1=O`, the inhibition at 25 µM is 71.4%.

With `N#Cc1c(N2CCN(c3ccccc3O)CC2)cc(-c2ccc(Br)s2)oc1=O`, the inhibition at 25 µM came out at 74.8%.

Turning to `N#Cc1c(N2CCN(c3ccccc3O)CC2)cc(-c2ccc(Br)cc2)oc1=O`, the inhibition at 25 µM came out at 14.5%.

Take `N#Cc1c(N2CCN(c3ccccc3O)CC2)cc(-c2cccs2)oc1=O`: the inhibition at 25 µM was found to be 84.7%.

The next data set has as its system Leishmania donovani. The data set is described as follows: Antileishmanial activity against amastigote stage of Leishmania donovani MHOM/IN/80/Dd8 harboring luciferase gene infected in mouse J774 cells assessed as parasite killing at 50 to 100 uM incubated for 72 hrs by Steady-Glo reagent based luciferase assay. It counts as functional. To be noted: dose 50-100 µM. The procedure, abridged:
as §2
For `N#Cc1c(N2CCN(c3ccccc3O)CC2)cc(-c2cccs2)oc1=O`, the Activity is reported as above 89%.

The next data set relates to Leishmania donovani. Nature of the data set: Antileishmanial activity against Leishmania donovani MHOM/IN/80/Dd8 infected in BALB/c mouse assessed as reduction in intracellular amastigote burden in liver at 50 mg/kg, ip for 5 days and measured at 1 week post-treatment by Giemsa staining based assay relative to control. It counts as functional. Conditions: time 12.0 day. The procedure, abridged: as §1
For the compound `N#Cc1c(N2CCN(c3ccccc3O)CC2)cc(-c2cccs2)oc1=O`, the result was Active.

The test system of another data set is Leishmania donovani. Nature of the data set: Antileishmanial activity against log phase of Leishmania donovani MHOM/IN/80/Dd8 promastigotes assessed as reduction in cell viability by MTT assay. Type of data set: functional, organism-based. To be noted: time 12-72 hrs, TDE = time-dependent effect.
Consider `N#Cc1c(N2CCN(c3ccccc3O)CC2)cc(-c2cccs2)oc1=O`, for which the Activity entry was “Tde”.
